Measurements reported in ChEMBL document CHEMBL4665761, “Optimizing the Benefit/Risk of Acetyl-CoA Carboxylase Inhibitors through Liver Targeting” (J Med Chem, 2020).

Columns and labels:
[1] = Drug uptake in Wistar-Hannover rat liver at 30 mg/kg, po after 6 hrs by LC/MS-MS analysis; format: ADME, organism-based; details: read-out: Drug uptake
How it was run: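 Male Wistar-Hannover rats, n = 2 or 3, given an oral suspension in 0.5% methyl cellulose with 0.1% Tween 80; one compound was dosed as the HCl salt. Total plasma and liver concentrations were measured 6 h post-dose. Kp = liver/plasma total concentration. Kpu,u uses fu values from equilibrium dialysis.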

[2] = Tmax in Wistar-Hannover rat plasma at 4 mg/kg, po and measured up to 24 hrs by LC/MS-MS analysis; format: ADME, organism-based
How it was run: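 Plasma concentration–time data, n = 2, averaged. Cmax and Tmax read directly from the data. AUC0–24 by the linear trapezoidal rule. F calculated as dose-normalized AUC PO/IV.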

[3] = target: T1, OATP1B1 (Homo sapiens, UniProt Q9Y6L6); test: Substrate activity at human OATP1B1 stably expressed in HEK293 cells assessed as ratio of total to passive cellular uptake at 1 uM incubated for 5 mins by LC/MS-MS analysis; format: ADME, cell-based; details: HEK293 cells stably expressing human OATP1B1
T1 sequence (Q9Y6L6 whole entry): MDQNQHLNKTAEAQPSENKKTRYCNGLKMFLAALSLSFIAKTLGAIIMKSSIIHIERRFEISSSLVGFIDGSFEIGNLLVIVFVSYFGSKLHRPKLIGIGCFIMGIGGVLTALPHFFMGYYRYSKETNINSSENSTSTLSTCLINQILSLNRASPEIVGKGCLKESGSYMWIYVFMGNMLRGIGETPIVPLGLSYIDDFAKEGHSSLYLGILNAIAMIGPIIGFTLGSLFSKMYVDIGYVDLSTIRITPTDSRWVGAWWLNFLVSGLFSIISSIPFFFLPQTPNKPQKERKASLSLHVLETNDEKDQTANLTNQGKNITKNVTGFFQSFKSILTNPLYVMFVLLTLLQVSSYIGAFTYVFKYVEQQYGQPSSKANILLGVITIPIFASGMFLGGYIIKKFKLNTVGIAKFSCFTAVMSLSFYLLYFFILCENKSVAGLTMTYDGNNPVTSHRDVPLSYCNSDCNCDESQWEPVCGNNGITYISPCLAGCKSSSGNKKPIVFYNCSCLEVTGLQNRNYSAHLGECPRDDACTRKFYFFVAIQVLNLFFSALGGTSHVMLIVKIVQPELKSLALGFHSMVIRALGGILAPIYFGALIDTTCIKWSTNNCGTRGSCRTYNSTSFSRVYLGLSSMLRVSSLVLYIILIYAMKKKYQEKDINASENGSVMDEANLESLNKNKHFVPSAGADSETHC
How it was run: (§1)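 Transfected versus parental HEK293 cells exposed at 1 µM for 5 min at 37 °C. Ratio is total (transfected) over passive (parental) uptake; >2 denotes substrate.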

[4] = target: T2, OATP1B3 (Homo sapiens, UniProt Q9NPD5); test: Substrate activity at human OATP1B3 stably expressed in HEK293 cells assessed as ratio of total to passive cellular uptake at 1 uM incubated for 5 mins by LC/MS-MS analysis; format: ADME, cell-based; details: HEK293 cells stably expressing human OATP1B3; how it was run: as §1
T2 sequence (Q9NPD5 whole entry): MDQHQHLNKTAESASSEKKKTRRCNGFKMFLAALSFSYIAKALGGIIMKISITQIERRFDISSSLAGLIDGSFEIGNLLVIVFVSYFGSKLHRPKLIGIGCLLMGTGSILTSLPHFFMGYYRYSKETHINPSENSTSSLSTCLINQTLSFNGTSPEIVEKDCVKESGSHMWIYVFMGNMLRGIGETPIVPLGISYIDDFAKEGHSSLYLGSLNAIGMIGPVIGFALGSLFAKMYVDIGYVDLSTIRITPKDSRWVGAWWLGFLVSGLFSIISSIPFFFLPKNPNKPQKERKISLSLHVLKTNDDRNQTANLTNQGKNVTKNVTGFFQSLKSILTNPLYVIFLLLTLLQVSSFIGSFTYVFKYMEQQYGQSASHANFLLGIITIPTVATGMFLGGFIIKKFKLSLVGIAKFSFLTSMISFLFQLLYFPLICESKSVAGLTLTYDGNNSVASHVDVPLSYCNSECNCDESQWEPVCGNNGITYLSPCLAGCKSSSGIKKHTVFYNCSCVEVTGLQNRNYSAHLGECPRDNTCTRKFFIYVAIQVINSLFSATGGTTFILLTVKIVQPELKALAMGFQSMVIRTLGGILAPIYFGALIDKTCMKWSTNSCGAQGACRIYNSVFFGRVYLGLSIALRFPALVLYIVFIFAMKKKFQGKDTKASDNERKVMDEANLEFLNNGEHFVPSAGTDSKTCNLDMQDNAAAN

[5] = Ratio of drug uptake in Wistar-Hannover rat liver to plasma at 30 mg/kg, po after 6 hrs by LC/MS-MS analysis; format: ADME, organism-based; details: liver and plasma
How it was run: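 Male Wistar-Hannover rats (n = 2 or 3) dosed orally as a suspension in 0.5% methyl cellulose with 0.1% Tween 80. Plasma and liver sampled 6 h post-dose. Kp is total liver/plasma; Kpu,u uses unbound fractions from equilibrium dialysis of plasma and liver.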

[6] = Half life in Wistar-Hannover rat plasma at 4 mg/kg, po and measured up to 24 hrs by LC/MS-MS analysis; format: ADME, organism-based
[7] = Genotoxicity in Salmonella typhimurium TA98 by Ames test; format: toxicity; details: salmonella enterica subsp. enterica serovar typhimurium
How it was run: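 Ames test in Salmonella strains TA98, TA100, TA1535 and TA1537, run with and without aroclor-induced rat liver S9 plus NADPH.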

[8] = target: Cytochrome P450 1A2 (Homo sapiens, UniProt P05177); test: Activation of CYP1A2 in human hepatocytes at 0.5 to 200 uM; format: ADME, cell-based, Hepatocyte; details: dose 0.5-200 µM
Cytochrome P450 1A2, sequence (P05177 whole entry): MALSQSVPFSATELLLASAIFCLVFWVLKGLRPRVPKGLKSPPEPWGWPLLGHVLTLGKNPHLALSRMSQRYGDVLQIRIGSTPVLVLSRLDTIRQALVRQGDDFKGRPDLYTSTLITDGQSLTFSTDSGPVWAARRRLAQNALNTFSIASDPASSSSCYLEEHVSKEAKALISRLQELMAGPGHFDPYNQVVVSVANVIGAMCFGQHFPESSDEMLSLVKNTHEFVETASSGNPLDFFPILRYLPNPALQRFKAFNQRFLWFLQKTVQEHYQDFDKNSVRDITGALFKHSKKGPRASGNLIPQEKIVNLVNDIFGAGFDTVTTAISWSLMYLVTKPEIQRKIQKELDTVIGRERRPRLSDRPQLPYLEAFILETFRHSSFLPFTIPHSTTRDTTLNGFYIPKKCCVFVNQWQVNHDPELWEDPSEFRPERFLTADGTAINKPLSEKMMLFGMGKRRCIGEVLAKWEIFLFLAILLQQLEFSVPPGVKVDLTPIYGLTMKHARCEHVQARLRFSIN

[9] = Inhibition of DNL in Sprague-Dawley rat assessed as reduction in DNL level in liver at 300 mg/kg, po pretreated with one hr followed by [14C]-acetate treatment and measured after 1 hr relative to control; format: functional
How it was run: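 Sprague-Dawley rats given single oral doses of 0.03–300 mg/kg in 0.5% methyl cellulose vehicle, n = 16 per dose. Read-out is incorporation of 14C-acetate into lipids in liver, bone marrow and lung, measured at 2 h post-dose relative to vehicle. Data are mean ± SEM. EC50 is reported with a 95% confidence interval.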

[10] = target: Solute carrier family 22 member 2 (Homo sapiens, UniProt O15244); test: Inhibition of human SLC22A2 expressed in HEK293 cells in presence of para-aminohippuric acid/metformin; format: cell-based
Solute carrier family 22 member 2, sequence (O15244 whole entry): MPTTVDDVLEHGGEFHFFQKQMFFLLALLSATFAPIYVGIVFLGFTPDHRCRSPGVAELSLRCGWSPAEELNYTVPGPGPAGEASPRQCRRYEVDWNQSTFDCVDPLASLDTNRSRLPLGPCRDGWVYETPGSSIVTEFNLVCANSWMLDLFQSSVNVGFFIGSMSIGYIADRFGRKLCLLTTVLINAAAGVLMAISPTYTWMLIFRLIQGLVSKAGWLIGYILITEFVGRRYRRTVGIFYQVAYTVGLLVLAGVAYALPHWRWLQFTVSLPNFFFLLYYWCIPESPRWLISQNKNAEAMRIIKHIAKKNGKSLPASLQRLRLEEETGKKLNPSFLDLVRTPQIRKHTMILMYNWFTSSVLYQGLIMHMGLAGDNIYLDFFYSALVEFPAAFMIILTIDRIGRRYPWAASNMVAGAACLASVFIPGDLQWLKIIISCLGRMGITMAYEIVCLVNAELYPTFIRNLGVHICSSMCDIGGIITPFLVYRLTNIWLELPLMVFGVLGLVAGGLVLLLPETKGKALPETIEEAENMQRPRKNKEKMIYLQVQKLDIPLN

[11] = system: TK6; test: Genotoxicity in human TK6 cells by micronucleus test; format: toxicity, cell-based
How it was run: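 In vitro micronucleus assay in Chinese hamster ovary or TK6 cells, run with and without metabolic activation by aroclor-induced rat liver S9 fraction plus NADPH.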

[12] = target: Voltage-gated inwardly rectifying potassium channel KCNH2 (Homo sapiens, UniProt Q12809); test: Inhibition of human ERG at 100 uM
Voltage-gated inwardly rectifying potassium channel KCNH2, sequence (Q12809 whole entry): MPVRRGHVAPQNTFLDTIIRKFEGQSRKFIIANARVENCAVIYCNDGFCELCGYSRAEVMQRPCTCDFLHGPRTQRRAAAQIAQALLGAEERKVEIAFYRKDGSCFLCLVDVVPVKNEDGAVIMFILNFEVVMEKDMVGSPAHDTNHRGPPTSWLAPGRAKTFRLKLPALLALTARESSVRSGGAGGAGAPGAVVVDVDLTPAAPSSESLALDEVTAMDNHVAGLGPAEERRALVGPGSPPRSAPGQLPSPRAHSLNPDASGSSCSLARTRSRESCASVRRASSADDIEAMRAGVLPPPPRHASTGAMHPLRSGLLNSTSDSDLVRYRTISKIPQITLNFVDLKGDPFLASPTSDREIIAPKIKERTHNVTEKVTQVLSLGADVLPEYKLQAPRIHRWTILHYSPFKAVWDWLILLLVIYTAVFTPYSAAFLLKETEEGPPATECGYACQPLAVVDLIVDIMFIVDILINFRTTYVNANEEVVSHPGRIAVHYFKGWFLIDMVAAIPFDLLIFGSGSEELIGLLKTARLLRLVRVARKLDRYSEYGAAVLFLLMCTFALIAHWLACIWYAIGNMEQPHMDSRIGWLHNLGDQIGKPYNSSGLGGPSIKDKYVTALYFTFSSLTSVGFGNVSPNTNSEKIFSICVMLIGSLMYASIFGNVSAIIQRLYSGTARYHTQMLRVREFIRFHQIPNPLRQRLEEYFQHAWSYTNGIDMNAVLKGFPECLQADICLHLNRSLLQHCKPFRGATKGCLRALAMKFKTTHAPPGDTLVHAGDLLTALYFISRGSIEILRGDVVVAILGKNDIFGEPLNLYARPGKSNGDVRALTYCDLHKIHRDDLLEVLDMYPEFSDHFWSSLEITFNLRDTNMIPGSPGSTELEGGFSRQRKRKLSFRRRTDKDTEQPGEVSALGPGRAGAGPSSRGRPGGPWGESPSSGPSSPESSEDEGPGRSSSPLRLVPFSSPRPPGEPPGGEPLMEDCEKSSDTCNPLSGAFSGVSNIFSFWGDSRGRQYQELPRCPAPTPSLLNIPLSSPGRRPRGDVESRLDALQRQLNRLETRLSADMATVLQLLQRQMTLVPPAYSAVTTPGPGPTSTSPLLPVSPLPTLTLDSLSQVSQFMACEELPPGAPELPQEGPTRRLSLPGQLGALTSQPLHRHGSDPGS

[13] = Induction of CYP3A4 mRNA expression in human hepatocytes at 0.5 to 200 uM; format: ADME, cell-based, Hepatocyte; details: dose 0.5-200 µM
How it was run: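 Individual human hepatocyte lots treated at 0.5–200 µM. Read-out is messenger RNA levels of CYP1A2 and CYP3A4.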

SMILES | concentration at 6 h [1] | Tmax [2] | uptake ratio at 5 min, 1 µM [3] | uptake ratio at 5 min, 1 µM [4] | Kp at 6 h [5] | half-life [6] | Activity [7] | Activity [8] | inhibition in vivo at 300 mg/kg [9] | IC50 [10] | Activity [11] | inhibition (INH) [12] | Activity [13]
COc1cc(C(=O)N2CCC3(CC2)CC(=O)c2nn(C(C)(C)C)cc2O3)cc(-c2ccc(C(=O)O)cc2)n1 | 38100 ng/mL | 45 min | 5 | 3.3 | 914 | 342 min |  |  |  |  |  |  | 
COc1cc(C(=O)N2CCC3(CC2)CC(=O)c2c(cnn2C(C)C)C3)cc(-c2ccc(C(=O)O)cc2)n1 [CLESACOSTAT] |  |  |  |  |  |  | Non-Toxic | Not Active | 82% | > 30 µM | Non-Toxic | Not Active | Not Active
